In ChEMBL document CHEMBL1133770, “Synthesis and antitumor activity of new benzoheterocyclic derivatives of distamycin A” (J Med Chem, 2000):
Several values for one entry are separate records, joined by “and”; a condition that tells them apart may be missing. Equal values may be shown once.

Legend:
[1] = tested on: L1210; test: In vivo optimal nontoxic dose against murine L1210 leukemia cells after ip treatment on day 1 after tumor ip transplant; type: functional, Mus musculus
Procedure, shortened: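 L1210 leukemia cells (10^5/mouse) were implanted ip or iv in female mice, 10 per group. Compounds were made fresh in 10% Tween 80/90% saline and given ip or iv on day 1 after implant, over a dose-response range. […] Toxicity was judged by gross autopsy and weight loss.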

[2] = tested on: L1210; test: In vitro antitumor activity evaluated against L1210 murine leukemia cell line; type: functional, cell-based; settings: Mus musculus
Procedure, shortened: (§1)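 L1210 murine leukemia cells and their doxorubicin-resistant and tallimustine-resistant sublines were grown as stationary suspension in RPMI 1640 with 10% fetal calf serum, 2 mM L-glutamine, β-mercaptoethanol and antibiotics. Compounds were dissolved in DMSO at 1 mg/mL (stock) and diluted in medium. Exponentially growing cells were exposed continuously for 48 h, and survivors were counted electronically. IC50 (cell number reduced to 50% of untreated control) was taken from dose-response curves. Duplicate cultures were used, with vehicle controls.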

[3] = tested on: L1210; test: In vivo median survival time of treated vs untreated mice x 100 against murine L1210 leukemia cells after ip treatment on day 1 after tumor iv transplant; type: functional, Mus musculus
[4] = tested on: L1210; test: Inhibition of growth in L1210 leukemia cells resistant to Tallimustine.; type: functional, cell-based; settings: Mus musculus; procedure, shortened: as §1
[5] = tested on: L1210; test: Ratio between IC50 value on resistant cells and sensitive cells; type: functional, Mus musculus; set-up: reference not given here
Procedure, shortened: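 Murine L1210 leukemia cells, parental and doxorubicin- or tallimustine-resistant sublines, were grown in stationary suspension in RPMI 1640 with 10% FCS, 2 mM glutamine, […] and antibiotics. Exponentially growing cells were exposed continuously for 48 h to graded concentrations from a 1 mg/mL DMSO stock, and survivors were counted electronically. IC50 came from dose-response curves, with duplicate cultures and at least two repeats. RI was the IC50 on resistant cells divided by the IC50 on sensitive cells.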

[6] = tested on: L1210; test: Inhibition of growth in L1210 leukemia cells resistant to doxorubicin(DX).; type: functional, cell-based; settings: Mus musculus; procedure, shortened: as §1
[7] = tested on: L1210; test: In vivo optimal nontoxic dose against murine L1210 leukemia cells after i.v. administration day 1 after tumor i.v. inoculation.
[8] = molecular target: Estrogen receptor (Homo sapiens, UniProt Q92731+P03372); test: Tested for 50% inhibition of generation of Human estrogen receptor polymerase chain reaction(PCR) products; type: protein assay
[9] = tested on: L1210; test: In vivo median survival time of treated vs untreated mice x 100 against murine L1210 leukemia cells after iv treatment on day 1 after tumor iv transplant; type: functional, Mus musculus
[10] = Resistance index(RI) = Ratio between IC50 value on resistant cells and sensitive cells; type: functional
Procedure, shortened: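 L1210/DX (doxorubicin-resistant), L1210/tallimustine-resistant and parental L1210 cells grown as stationary suspension in RPMI 1640 with 10% FCS. Compounds from 1 mg/mL DMSO stock, diluted in medium. Exponentially growing cells exposed continuously for 48 h, with duplicate cultures per concentration and vehicle controls. Survivors counted electronically; IC50 taken from dose-response curves. RI = resistant-line IC50 / parental L1210 IC50.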

SMILES | Optimal dose [1] [mg/kg] | IC50 [2] [nM] | T/C [3] [%] | IC50 [4] [nM] | Resistance index [5] | IC50 [6] [nM] | Optimal dose [7] [mg/kg] | IC50 [8] [nM] | T/C [9] [%] | Resistance index [10]
Cl.Cn1cc(NC(=O)c2cc(NC(=O)c3cc(NC(=O)c4cc(NC(=O)c5ccc(N(CCCl)CCCl)cc5)nn4C)cn3C)cn2C)cc1C(=O)NCCC(=N)N | 3.1 | 34.5 | 144 | 10.4 | 326.2 and 302.3 | 0.42 | – | – | – | –
Cl.Cn1cc(NC(=O)c2cc(NC(=O)c3cc(NC(=O)c4cc5cc(N(CCCl)CCCl)ccc5[nH]4)cn3C)cn2C)cc1C(=O)NCCC(=N)N | – | 8 | – | 1.2 | 6.8 and 19 | 0.42 | 0.39 | 1 | 174 | –
Cl.Cn1cc(NC(=O)c2cc(NC(=O)c3cc(NC(=O)c4nc(NC(=O)c5ccc(N(CCCl)CCCl)cc5)cn4C)cn3C)cn2C)cc1C(=O)NCCC(=N)N | – | 2370 | 125 | 5 | 2 and 2.1 | 0.42 | – | – | – | –
Cn1cc(NC(=O)c2cc(NC(=O)c3cc(NC(=O)c4cc(NC=O)cn4C)cn3C)cn2C)cc1C(=O)NCCC(=N)N | – | – | – | 1.2 | – | 0.42 | – | – | – | –
Cl.Cn1cc(NC(=O)c2cc(NC(=O)c3cc(NC(=O)c4cc5cc(N(CCCl)CCCl)ccc5o4)cn3C)cn2C)cc1C(=O)NCCC(=N)N | – | 3.7 | – | 1.2 | 6.8 and 19 | 0.42 | 0.39 | 3 | 200 | –
Cl.Cn1cc(NC(=O)c2cc(NC(=O)c3cc(N(CCCl)CCCl)cn3C)cn2C)cc1C(=O)NCCC(=N)N | 1.6 | 3.9 | 138 | – | – | – | 0.78 | – | 117 | –
Cl.Cn1cc(NC(=O)c2cc(NC(=O)c3cc(NC(=O)c4cc(N(CCCl)CCCl)cn4C)cn3C)cn2C)cc1C(=O)NCCC(=N)N | 0.39 | 0.081 | 188 | – | – | – | 0.39 | – | 133 | –
C=C(Br)C(=O)Nc1cc(C(=O)Nc2cc(C(=O)Nc3cc(C(=O)Nc4cc(C(=O)NCCC(=N)N)n(C)c4)n(C)c3)n(C)c2)n(C)n1.Cl | 6.2 | 13.3 | 200 | – | – | 0.42 | – | – | – | –
C=C(Br)C(=O)Nc1ccc2[nH]c(C(=O)Nc3cc(C(=O)Nc4cc(C(=O)Nc5cc(C(=O)NCCC(=N)N)n(C)c5)n(C)c4)n(C)c3)cc2c1.Cl | – | 4.1 | – | 140 | – | 36 | 12.5 | – | 213 | –
C=C(Br)C(=O)Nc1cc(C(=O)Nc2cc(C(=O)Nc3cc(C(=O)NCCC(=N)N)n(C)c3)n(C)c2)n(C)c1.Cl | – | – | – | 1.2 | 68 and 156 | – | – | – | – | –
Cl.Cn1cc(NC(=O)c2cc(NC(=O)c3cc(NC(=O)c4nc5cc(NC(=O)c6ccc(N(CCCl)CCCl)cc6)ccc5[nH]4)cn3C)cn2C)cc1C(=O)NCCC(=N)N | – | 1420 | – | 1.2 | 6.8 and 19 | 0.42 | – | 5 | – | –
Cl.Cn1cc(NC(=O)c2cc(NC(=O)c3cc(NC(=O)c4cc5cc(N(CCCl)CCCl)ccc5n4C)cn3C)cn2C)cc1C(=O)NCCC(=N)N | – | 14.7 | – | 1.2 | 6.8 and 19 | 0.42 | 1.6 | 1 | 457 | –
Cl.Cn1cc(NC(=O)c2cc(NC(=O)c3cc(NC(=O)/C=C/c4ccc(N(CCCl)CCCl)cc4)cn3C)cn2C)cc1C(=O)NCCC(=N)N | – | – | – | – | – | – | 6.2 | – | 267 | –
Cl.Cn1cc(NC(=O)c2cc(NC(=O)c3cc(NC(=O)c4cc5cc(NC(=O)c6ccc(N(CCCl)CCCl)cc6)ccc5n4C)cn3C)cn2C)cc1C(=O)NCCC(=N)N | – | 61.7 | – | 1.2 | – | 0.42 | 25 | 5 | 183 | 6.8 and 19
Cl.Cn1cc(NC(=O)c2cc(NC(=O)c3cc(NC(=O)c4cc5cc(NC(=O)c6ccc(N(CCCl)CCCl)cc6)ccc5o4)cn3C)cn2C)cc1C(=O)NCCC(=N)N | – | 43.5 | – | 1.2 | 6.8 and 19 | 0.42 | 6.2 | – | 150 | –
C=C(Br)C(=O)Nc1ccc2oc(C(=O)Nc3cc(C(=O)Nc4cc(C(=O)Nc5cc(C(=O)NCCC(=N)N)n(C)c5)n(C)c4)n(C)c3)cc2c1.Cl | – | 6.1 | – | 210 | – | 39 | 0.78 | – | 117 | –
Cl.Cn1cc(NC(=O)c2cc(NC(=O)c3cc(NC(=O)c4cc5cc(NC(=O)c6ccc(N(CCCl)CCCl)cc6)ccc5[nH]4)cn3C)cn2C)cc1C(=O)NCCC(=N)N | – | 95.3 | – | 0.88 | 5.7 and 9.2 | 0.54 | 3.1 | 7.5 | 163 | –
Cl.Cn1cc(NC(=O)c2cc(NC(=O)c3cc(NC(=O)c4cc(NC(=O)c5ccc(N(CCCl)CCCl)cc5)cn4C)cn3C)cn2C)cc1C(=O)NCCC(=N)N | – | – | – | 1.2 | 19 | – | 0.4 | – | – | –
C=C(Br)C(=O)Nc1ccc2c(c1)cc(C(=O)Nc1cc(C(=O)Nc3cc(C(=O)NCCC(=N)N)n(C)c3)n(C)c1)n2C.Cl | – | 15.3 | – | 150 | – | 41 | 3.1 | – | 133 | –
C=C(Br)C(=O)Nc1cn(C)c(C(=O)Nc2cc(C(=O)Nc3cc(C(=O)Nc4cc(C(=O)NCCC(=N)N)n(C)c4)n(C)c3)n(C)c2)n1.Cl | 6.2 | 46.9 | 163 | 1.2 | 15.5 and 13.9 | 0.42 | – | – | – | –
C=C(Br)C(=O)Nc1ccc2c(c1)cc(C(=O)Nc1cc(C(=O)Nc3cc(C(=O)Nc4cc(C(=O)NCCC(=N)N)n(C)c4)n(C)c3)n(C)c1)n2C.Cl | – | 2.4 | – | 150 | – | 43 | 6.2 | – | 192 | –
C=C(Br)C(=O)Nc1cc(C(=O)Nc2cc(C(=O)Nc3cc(C(=O)Nc4cc(C(=O)NCCC(=N)N)n(C)c4)n(C)c3)n(C)c2)n(C)c1.Cl | 3.1 | – | 725 | – | – | 0.42 | 1.6 | – | 200 | –
Cn1cc(NC(=O)c2cc(NC(=O)c3cc(NC=O)cn3C)cn2C)cc1C(=O)NCCC(=N)N [STALLIMYCIN] | – | 10100 | – | 142000 | – | 459000 | – | 20 | – | –
Cl.Cn1cc(NC(=O)c2cc(NC(=O)c3cc(NC(=O)c4ccc(N(CCCl)CCCl)cc4)cn3C)cn2C)cc1C(=O)NCCC(=N)N [TALLIMUSTINE CHLORIDE] | 3.1 | – | – | – | – | – | 3.1 | – | 133 | –
